Test results from ChEMBL document CHEMBL1143837, “In vitro activities of various antimicrobials alone and in combination with tigecycline against carbapenem-intermediate or -resistant Acinetobacter baumannii” (2007).
In brackets after ≈: the same amount, converted by molar mass. Activity calls are given as the source filed them. The calls are words filed in the database; no cut-off is given here.

Tests used:
Acinetobacter baumannii [1] = experiment: Antimicrobial activity against carbapenem-intermediate or resistant Acinetobacter baumannii isolates by agar dilution method; format: functional
How it was run: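 Clinical isolates with imipenem or meropenem MIC ≥8 mg/liter were tested by agar dilution on Mueller-Hinton agar supplemented with 25 mg/liter calcium and 12.5 mg/liter magnesium. Inoculum was ~10⁴ CFU per spot from a 0.5 McFarland BHI suspension. Plates were incubated at 35°C for 18–24 h. Growth beyond a single colony or a slight haze counted as growth.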

Acinetobacter baumannii [2] = experiment: Antimicrobial activity against carbapenem-intermediate or resistant Acinetobacter baumannii assessed as percent susceptible isolates; format: functional
Acinetobacter baumannii [3] = experiment: Antimicrobial activity against carbapenem-intermediate or resistant Acinetobacter baumannii isolates by broth microdilution method; format: functional
How it was run: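 Tigecycline MIC by broth microdilution in freshly prepared CAMHB (25 mg/liter calcium, 12.5 mg/liter magnesium). Approximately 5 × 10⁵ CFU/ml was added to serial drug dilutions and incubated in ambient air at 35°C for 18–24 h. Isolates had imipenem or meropenem MIC ≥8 mg/liter.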

Acinetobacter baumannii [4] = experiment: Bactericidal activity against carbapenem-resistant Acinetobacter baumannii AA557 by time kill curve analysis; format: functional, organism-based
How it was run: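 Time-kill on AA557: mid-log (4 h) inoculum at ~5 × 10⁵ CFU/ml in 10 ml fresh CAMHB with tigecycline at 0.5×, 1×, 2× or 4× MIC, or at the calculated average free steady-state serum level, plus growth control. Sampled at 0, 2, 4, 8, 24 and 48 h and plated in duplicate on sheep-blood TSA (35°C, 18–24 h). Detection limit 40 CFU/ml. Experiments run in duplicate.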

Acinetobacter baumannii [5] = experiment: Bactericidal activity against carbapenem-resistant Acinetobacter baumannii AA557 assessed as reduction in colony count at 2 mg/liter after 24 hrs by time kill curve analysis; format: functional, organism-based

With `NCC[C@H](O)C(=O)N[C@@H]1C[C@H](N)[C@@H](O[C@H]2O[C@H](CN)[C@@H](O)[C@H](O)[C@H]2O)[C@H](O)[C@H]1O[C@H]1O[C@H](CO)[C@@H](O)[C@H](N)[C@H]1O` [AMIKACIN] the MIC50 (Acinetobacter baumannii [1]) was 32 µg/mL (≈ 54.6 µM), the MIC90 (Acinetobacter baumannii [1]) was greater than 32 µg/mL and the Activity (Acinetobacter baumannii [2]) was 38%.

`O=C(O)c1cn(C2CC2)c2cc(N3CCNCC3)c(F)cc2c1=O` [CIPROFLOXACIN] gave an Activity (Acinetobacter baumannii [2]) of 0%.

In the case of `C[C@H]1c2cccc(O)c2C(=O)C2=C(O)[C@]3(O)C(=O)C(C(N)=O)=C(O)[C@@H](N(C)C)[C@@H]3[C@@H](O)[C@@H]21.O` [DOXYCYCLINE], the MIC50 (Acinetobacter baumannii [1]) is reported as 2 µg/mL, the MIC90 (Acinetobacter baumannii [1]) is reported as greater than 32 µg/mL and the Activity (Acinetobacter baumannii [2]) is reported as 56%.

`C[C@@H](O)[C@H]1C(=O)N2C(C(=O)O)=C(SCCNC=N)C[C@H]12` [IMIPENEM ANHYDROUS] was tested, and the MIC50 (Acinetobacter baumannii [1]) was 4 µg/mL (≈ 13.4 µM), the MIC90 (Acinetobacter baumannii [1]) was 64 µg/mL (≈ 214 µM) and the Activity (Acinetobacter baumannii [2]) was 20%.

`C[C@@H](O)[C@H]1C(=O)N2C(C(=O)O)=C(S[C@@H]3CN[C@H](C(=O)N(C)C)C3)[C@H](C)[C@H]12` [MEROPENEM] gave an MIC50 (Acinetobacter baumannii [1]) of 16 µg/mL (≈ 41.7 µM), an MIC90 (Acinetobacter baumannii [1]) greater than 128 µg/mL and an Activity (Acinetobacter baumannii [2]) of 4%.

Molecule `CN(C)c1ccc(O)c2c1C[C@H]1C[C@H]3[C@H](N(C)C)C(O)=C(C(N)=O)C(=O)[C@@]3(O)C(O)=C1C2=O` [MINOCYCLINE] has an MIC50 (Acinetobacter baumannii [1]) of 0.5 µg/mL (≈ 1.09 µM), an MIC90 (Acinetobacter baumannii [1]) of 8 µg/mL (≈ 17.5 µM) and an Activity (Acinetobacter baumannii [2]) of 83%.

With `CO[C@H]1/C=C/O[C@@]2(C)Oc3c(C)c(O)c4c(O)c(c(/C=N/N5CCN(C)CC5)c(O)c4c3C2=O)NC(=O)/C(C)=C\C=C\[C@H](C)[C@H](O)[C@@H](C)[C@@H](O)[C@@H](C)[C@H](OC(C)=O)[C@@H]1C` [RIFAMPIN] the MIC50 (Acinetobacter baumannii [1]) was 4 µg/mL (≈ 4.86 µM), the MIC90 (Acinetobacter baumannii [1]) was 8 µg/mL (≈ 9.72 µM) and the Activity (Acinetobacter baumannii [2]) was “inactive”.

For `CN(C)c1cc(NC(=O)CNC(C)(C)C)c(O)c2c1C[C@H]1C[C@H]3[C@H](N(C)C)C(O)=C(C(N)=O)C(=O)[C@@]3(O)C(O)=C1C2=O` [TIGECYCLINE], the MIC50 (Acinetobacter baumannii [3]) was 1 µg/mL (≈ 1.71 µM), the MIC90 (Acinetobacter baumannii [3]) was 2 µg/mL (≈ 3.41 µM) and the Activity (Acinetobacter baumannii [2]) was 95%. The Activity (Acinetobacter baumannii [4]) was “Active”.

With POLYMYXIN B the MIC50 (Acinetobacter baumannii [1]) was 1 µg/mL, the MIC90 (Acinetobacter baumannii [1]) was 1 µg/mL and the Activity (Acinetobacter baumannii [2]) was 100%. The log10CFU/ml (Acinetobacter baumannii [5]) was 1.6.
